# Bioassay records deposited in PubChem by several laboratories.
# This is a sample that favours compounds with a hit; in the whole collection about 2.1% have one here.
# TRPN1 ag = agonists of zebrafish TRPN1 channel; activation, % at 3 µM; AID 1424; HEK293 zebrafish TRPN1-YFP, Fluo-8 calcium fluorescence; 100% = response to 87 µM carbachol; 220,000 compounds, 0.18% hits;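 active means activation above its plate's cutoff, the mean activation of test wells on that plate plus 3 SD, cut at about 19% in these data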
#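 Control set: carbachol 87 µM as high control, DMSO as low control; system: HEK293 stable line with zebrafish TRPN1-YFP; read-out: % activation versus carbachol response; detection: intracellular calcium fluorescence with Fluo-8; doses: single test compound dose, 3 µM nominal, 0.3% DMSO; schedule: dye 1 h 37 °C plus 30 min RT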
# VIM-2 inhibitor = blocks Pseudomonas aeruginosa VIM-2 metallo-beta-lactamase | purified VIM-2, nitrocefin hydrolysis, epi-absorbance fluorescence | inhibition, % at 5.6 µM | 290,000 compounds, 0.89% hits | AID 1527;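 active means inhibition above the mean of all tested compounds plus 3 SD, cutoff set per screening run, cut at about 7.5% in these data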;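 further: red hydrolysis product quenches plate fluorescence so inhibitors raise well fluorescence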
# CRFR2-BP ag = CRF-BP/CRF-R2 complex agonism | activation, % at 13.2 µM | AID 588473 | 350,000 compounds, 0.46% hits | HEK293 CRF-R2/CRF-BP, calcium dye fluorescence (FLIPR); percent of saturating CRF peptide response;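 active means activation of at least 50%, plus an integration ratio under a set limit after plate pattern correction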
# CRFBP-R2 block = blocks CRF-induced signaling of the CRF-BP/CRF-R2 complex; AID 588475; HEK293 CRF-R2/CRF-BP, CRF-induced calcium fluorescence; inhibition, % at 11.8 µM; 350,000 compounds, 0.59% hits;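 active means inhibition of the ligand-induced calcium signal above about 50% at the single tested concentration, limit read from the data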
# TRPML3 agonist = agonists of human TRPML3 channel | Q8TDD5 | HEK293 TRPML3-YFP, Fluo-8 calcium fluorescence; 100% = the carbachol control signal | activation, % at 3 µM | 220,000 compounds, 0.29% hits;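 active means activation above its plate's cutoff, the mean activation of the plate's test wells plus 3 SD, cut at about 12% in these data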
# Target sequence (Q8TDD5 whole entry, looked up): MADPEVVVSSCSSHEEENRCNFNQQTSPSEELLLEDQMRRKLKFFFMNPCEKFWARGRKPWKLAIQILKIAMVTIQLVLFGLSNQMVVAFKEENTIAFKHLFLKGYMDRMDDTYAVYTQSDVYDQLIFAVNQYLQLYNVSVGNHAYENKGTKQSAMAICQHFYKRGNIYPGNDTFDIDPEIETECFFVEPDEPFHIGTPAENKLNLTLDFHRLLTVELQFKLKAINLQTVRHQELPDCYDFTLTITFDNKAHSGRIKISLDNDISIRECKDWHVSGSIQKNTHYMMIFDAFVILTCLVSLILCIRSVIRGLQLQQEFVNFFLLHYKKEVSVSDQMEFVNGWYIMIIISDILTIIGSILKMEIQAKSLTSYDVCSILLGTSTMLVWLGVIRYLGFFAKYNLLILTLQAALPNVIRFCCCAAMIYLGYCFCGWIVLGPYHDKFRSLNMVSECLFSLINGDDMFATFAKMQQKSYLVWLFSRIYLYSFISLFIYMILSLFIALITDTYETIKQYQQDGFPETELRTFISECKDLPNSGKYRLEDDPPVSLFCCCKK
#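 Material: HEK293 cells stably carrying human TRPML3-YFP; compound dosing: single dose, 3 µM final nominal compound, 0.3% DMSO final; incubation: 1-h 37 °C dye load, 5-s basal, 120-s post-compound reads; technique: Fluo-8 intracellular calcium fluorescence, excitation 470-495 nm, emission 515-575 nm; read-out basis: percent activation from peak-to-basal fluorescence ratio, scaled between DMSO and carbachol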
# IMP-1 inhibitor = blocks Pseudomonas aeruginosa IMP-1 metallo-beta-lactamase; purified IMP-1, nitrocefin hydrolysis, epi-absorbance fluorescence; inhibition, % at 5.6 µM; 290,000 compounds, 0.45% hits; AID 1556;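 active means inhibition above the mean plus 3 SD of all compounds in the same screening run, cut at about 4.5% in these data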
#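 System: Purified recombinant IMP-1 metallo-beta-lactamase enzyme | Measured by: Fluorescence quenching readout, ex 480/em 530 nm | Replication: Singlicate | Incubation: 15 min preincubation plus 25 min reaction at 25 °C | Evaluation: Percent inhibition from optical density relative to buffer-blank wells | Benchmarks: DMSO with and without IMP-1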
# Hits are given with their value; n = inactive; x = no result shown.
SMILES,TRPN1 ag,VIM-2 inhibitor,CRFR2-BP ag,CRFBP-R2 block,TRPML3 agonist,IMP-1 inhibitor
O=C(NCc1ccc2[nH]c3c(c2c1)CCCC3)N1CCOCC1,n,n,x,x,n,n
C[C@H](CO)N1C[C@H](C)[C@H](CN(C)C(=O)Nc2ccc(C(F)(F)F)cc2)OCc2cnnn2CCCC1=O,x,x,n,n,x,x
COc1ccc(C2c3[nH]c4ccccc4c3CCN2C(=O)Cc2nonc2C)c(F)c1 (centres undefined),n,n,n,n,n,n
O=C(O)c1cnn(-c2nc(-c3cccc(F)c3)cs2)c1C(F)(F)F,n,n,n,n,n,n
CCCCS(=O)(=O)N1CCCC(C(=O)Oc2ccc(Cl)cc2)C1 (centres undefined),x,n,n,n,x,6.0
O=S(=O)(NCc1ccccc1)c1ccccc1NCCc1ccccc1,x,x,n,110,x,x
COc1ccc(C(=O)NC2CCN(C(=O)NCc3ccccc3)CC2)cc1,x,n,n,n,x,n
CC(C)Oc1ccc(CNC(=O)Cn2c(=O)c3cccn3c3cccnc32)cc1,x,n,n,n,x,n
O=C(COC(=O)C1(c2ccc(F)cc2)CCCC1)NCc1ccc2c(c1)OCO2,n,n,n,62,n,n
COc1ccccc1CNC(=O)CN(C)CC(=O)Nc1ccc(F)c(F)c1F,x,x,n,n,x,x
Cc1cccc(NS(=O)(=O)c2cccc(C(=O)N3CCN(c4ccccn4)CC3)c2)c1,x,n,n,115,x,n
O=C(COc1ccc(Cl)cc1Cl)Nc1ccccc1NS(=O)(=O)c1cccs1,n,n,n,51,n,n
Nc1cc(=O)[nH]c(SCC(=O)Nc2cc(S(=O)(=O)N3CCCCC3)ccc2Cl)n1,x,x,n,n,x,x
O=C(Nc1cccc([N+](=O)[O-])c1)Nc1cccs1,20,n,n,n,13,n
O=C1C2C(C(=O)N1/N=C/c1cc(Br)cc([N+](=O)[O-])c1O)C1C=CC2C12CC2 (centres undefined),n,n,n,n,n,7.0
CS(=O)(=O)c1ccccc1-c1nnc(NC(=O)c2ccc(S(=O)(=O)N3CCCC3)cc2)o1,x,x,n,n,x,x
CS(=O)(=O)Nc1nc2n(n1)C(c1ccccc1)CC(c1ccccc1)N2 (centres undefined),n,n,n,106,n,n
C=CCn1c(=N)c(C(=O)NCCCOC)cc2c(=O)n3ccccc3nc21,n,n,n,n,n,n
Cc1nn(C)c(Cl)c1NC(=O)OCc1ccc(Cl)cc1Cl,n,n,n,52,n,n
Cc1c(-n2cc(C(=O)c3ccccc3O)cc(C#N)c2=O)c(=O)n(-c2ccccc2)n1C,n,n,139,n,n,n
CCOC(=O)CSc1nnc(CNC(=O)c2ccc([N+](=O)[O-])cc2)n1C,n,n,n,n,n,n
COc1ccc(C(=O)Nc2ccc(Cn3ccnc3)cc2)cc1OC,x,8.5,n,n,x,n
Cc1[nH]c2ccccc2c1SCC(=O)O,n,n,n,n,n,n
O=C(c1ccccc1)c1ccc2c(c1)OCCOCCOCCO2,n,n,n,n,n,n
O=C(CN1C(=O)/C(=C/c2cccc(Br)c2)SC1=S)NCCCN1CCOCC1,x,n,n,n,x,4.8
SMILES,TRPN1 ag,VIM-2 inhibitor,CRFR2-BP ag,CRFBP-R2 block,TRPML3 agonist,IMP-1 inhibitor
CC(C)NC(=S)N(CCc1ccncc1)C(C)C,n,n,n,111.7,n,n
O=C(OCCN1C(=O)c2cccc3c(N4CCOCC4)ccc(c23)C1=O)c1cc(Cl)cc(Cl)c1,n,n,x,x,n,n
CN1CCN(C(=O)c2ccc3c(c2)NC(=O)/C(=C/c2ccccc2)S3)CC1,x,8.0,n,n,x,n
CCCc1nc2sc3ccccc3c(=O)c2c(=O)n1Cc1ccc(OC)cc1,n,n,n,n,n,n
CCCCN1C(=O)C(CC(=O)NCCN2CCOCC2)CC(C(=O)N(CC)CC)=C1C (centres undefined),x,x,n,n,x,x
COc1cc(N2C(=O)C=CC2=O)ccc1N1C(=O)C=CC1=O,x,x,n,63,x,x
CCCCCN1C=CC=C/C1=C\C=C(C#N)C#N,n,n,n,n,n,n
Cc1ccc(CNC(=O)C2CCCN(c3ncnc4c3nc3n4CCCCC3)C2)cc1 (centres undefined),x,n,n,n,x,n
Cc1ccc(S(=O)(=O)Nc2nc3ccccc3nc2NCC2CCCO2)cc1 (centres undefined),n,n,n,n,n,n
CC1CCCCC1NC(=O)/C(C#N)=C/c1ccccc1F (centres undefined),n,n,n,n,n,n
COc1ccc(OC)c(Nc2cc(C)c3ccccc3n2)c1,x,n,n,n,x,n
CNC(=S)N1CCc2cc(OC)c(OC)cc2C1COc1ccc(OC)cc1 (centres undefined),n,n,n,n,n,n
CCCN1CCN(CCCNC(=O)CCCn2nc(C)c3sc4ccccc4c3c2=O)CC1,x,n,n,n,x,n
COc1ccccc1N=C1NC(=O)/C(=C/c2ccc(N(C)C)cc2)S1,x,n,79,n,x,n
COc1ccccc1CNC(=O)CCc1nnc2ccc(NCCCN3CCCC3=O)nn12,x,n,n,99,x,n
CC(C)N(C(=O)COC(=O)c1cncc(Br)c1)C(C)C,n,n,n,104,n,n
CCN(CC)C(=O)CSc1nnc(-c2cc3ccccc3cc2O)n1CC,n,10,n,n,n,n
CCN(CC)C(=O)CSc1n[nH]c(=O)n1CCc1ccccc1,x,n,n,n,x,n
Cc1cc(C)c(NC(=O)c2ccc(CNS(=O)(=O)c3cc(C(F)(F)F)ccc3Cl)cc2)c(C)c1,n,n,n,59,n,n
COc1ccc(Cn2c(=O)sc3ccccc3c2=O)cc1,n,n,n,n,n,n
C[C@@H]1CN([C@@H](C)CO)C(=O)Cc2cc(NC(=O)Nc3ccc(F)cc3)ccc2O[C@@H]1CN(C)Cc1ccc(Cl)c(Cl)c1,x,x,n,n,x,x
O=C(CCCn1nnnc1CN1CCOCC1)N1CCC(c2ccc(F)cc2)C1 (centres undefined),x,n,n,n,x,n
O=C(CSc1nnc(NC(=O)c2cccc(F)c2)s1)NC1CCCC1,x,11,n,n,x,n
Cc1ccc(S(=O)(=O)/N=C2\C=C(Nc3cccc(C(=O)O)c3)C(=O)c3ccccc32)c(C)c1,x,n,n,66,x,n
O=C(C#Cc1ccccc1)c1ccccc1,x,x,n,n,x,x
SMILES,TRPN1 ag,VIM-2 inhibitor,CRFR2-BP ag,CRFBP-R2 block,TRPML3 agonist,IMP-1 inhibitor
CCN(C(=O)c1ccncc1)c1c(N)n(Cc2ccccc2)c(=O)[nH]c1=O,x,x,n,n,x,x
COc1cccc2sc3ccc(NCc4ccc5c(c4)OCO5)cc3c(=O)c12,x,9.2,n,n,x,n
O=C1NC(Cc2ccc(O)cc2)c2nc3ccc(F)cc3c(=O)n2-c2ncccc21 (centres undefined),x,x,n,n,x,x
Cc1ccc(NS(=O)(=O)c2ccc(C(=O)OCC(=O)Nc3cc(C)on3)cc2)cc1,22,n,n,n,n,n
CC(=O)c1ccc(NC(=O)CSc2ccc(-c3ccc4c(c3)OCO4)nn2)cc1,n,n,n,122,n,n
CN(Cc1ccccn1)C(=O)C1CCC(=O)N(Cc2cccc(C(F)(F)F)c2)C1 (centres undefined),x,n,n,52.9,x,n
